Measurements published in ChEMBL document CHEMBL3580554, “Design, synthesis, and anticonvulsant activity of new hybrid compounds derived from 2-(2,5-dioxopyrrolidin-1-yl)propanamides and 2-(2,5-dioxopyrrolidin-1-yl)butanamides” (J Med Chem, 2015).
Active and inactive are the calls of the source. No cut-off for these calls is given here.

How the values were obtained:
Mus musculus [1] = experiment: Anticonvulsant activity in Swiss mouse assessed as protection against seizures at 300 mg/kg, ip dosed 0.25 hrs before initiation of maximal electroconvulsions by maximal electroshock test; type: functional
Method in brief: (§1)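 Mice were dosed i.p. at a fixed 300 or 100 mg/kg (6 Hz: 100 mg/kg only). Protection was then scored against MES, sc PTZ or 6 Hz seizures at pretreatment times of 0.25, 0.5, 1 and 2 h. Groups were four mice, scored as number protected / number tested. This also gives the time course and time of peak effect.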

Mus musculus [2] = experiment: Anticonvulsant activity in Swiss mouse assessed as protection against seizures at 300 mg/kg, ip dosed 0.5 hrs before initiation of maximal electroconvulsions by maximal electroshock test; type: functional; method in brief: as §1
Mus musculus [3] = experiment: Anticonvulsant activity in Swiss mouse assessed as protection against seizures at 300 mg/kg, ip dosed 1 hr before initiation of maximal electroconvulsions by maximal electroshock test; type: functional; method in brief: as §1
Mus musculus [4] = experiment: Anticonvulsant activity in Swiss mouse assessed as protection against seizures at 300 mg/kg, ip dosed 2 hrs before initiation of maximal electroconvulsions by maximal electroshock test; type: functional; method in brief: as §1
Mus musculus [5] = experiment: Anticonvulsant activity in Swiss mouse assessed as protection against seizures at 100 mg/kg, ip dosed 0.25 hrs before initiation of maximal electroconvulsions by maximal electroshock test; type: functional; method in brief: as §1
Mus musculus [6] = experiment: Anticonvulsant activity in Swiss mouse assessed as protection against seizures at 100 mg/kg, ip dosed 0.5 hrs before initiation of maximal electroconvulsions by maximal electroshock test; type: functional; method in brief: as §1
Mus musculus [7] = experiment: Anticonvulsant activity in Swiss mouse assessed as protection against seizures at 100 mg/kg, ip dosed 1 hr before initiation of maximal electroconvulsions by maximal electroshock test; type: functional; method in brief: as §1
Mus musculus [8] = experiment: Anticonvulsant activity in Swiss mouse assessed as protection against seizures at 100 mg/kg, ip dosed 2 hrs before initiation of maximal electroconvulsions by maximal electroshock test; type: functional; method in brief: as §1
Mus musculus [9] = experiment: Anticonvulsant activity in Swiss mouse assessed as protection against seizures at 300 mg/kg, ip dosed 0.25 hrs before pentylenetetrazole challenge by subcutaneous pentylenetetrazole seizure test; type: functional; method in brief: as §1
Mus musculus [10] = experiment: Anticonvulsant activity in Swiss mouse assessed as protection against seizures at 300 mg/kg, ip dosed 0.5 hrs before pentylenetetrazole challenge by subcutaneous pentylenetetrazole seizure test; type: functional; method in brief: as §1
Mus musculus [11] = experiment: Anticonvulsant activity in Swiss mouse assessed as protection against seizures at 300 mg/kg, ip dosed 1 hr before pentylenetetrazole challenge by subcutaneous pentylenetetrazole seizure test; type: functional; method in brief: as §1
Mus musculus [12] = experiment: Anticonvulsant activity in Swiss mouse assessed as protection against seizures at 300 mg/kg, ip dosed 2 hrs before pentylenetetrazole challenge by subcutaneous pentylenetetrazole seizure test; type: functional; method in brief: as §1
Mus musculus [13] = experiment: Anticonvulsant activity in Swiss mouse assessed as protection against seizures at 100 mg/kg, ip dosed 0.25 hrs before pentylenetetrazole challenge by subcutaneous pentylenetetrazole seizure test; type: functional; method in brief: as §1
Mus musculus [14] = experiment: Anticonvulsant activity in Swiss mouse assessed as protection against seizures at 100 mg/kg, ip dosed 0.5 hrs before pentylenetetrazole challenge by subcutaneous pentylenetetrazole seizure test; type: functional; method in brief: as §1
Mus musculus [15] = experiment: Anticonvulsant activity in Swiss mouse assessed as protection against seizures at 100 mg/kg, ip dosed 1 hr before pentylenetetrazole challenge by subcutaneous pentylenetetrazole seizure test; type: functional; method in brief: as §1
Mus musculus [16] = experiment: Anticonvulsant activity in Swiss mouse assessed as protection against seizures at 100 mg/kg, ip dosed 2 hrs before pentylenetetrazole challenge by subcutaneous pentylenetetrazole seizure test; type: functional; method in brief: as §1
Mus musculus [17] = experiment: Anticonvulsant activity in Swiss mouse model of 6 Hz psychomotor seizure mode assessed as protection against seizures at 100 mg/kg, ip dosed 0.25 hrs before 6 Hz electrical stimulation by 6 Hz test; type: functional; method in brief: as §1
Mus musculus [18] = experiment: Anticonvulsant activity in Swiss mouse model of 6 Hz psychomotor seizure mode assessed as protection against seizures at 100 mg/kg, ip dosed 0.5 hrs before 6 Hz electrical stimulation by 6 Hz test; type: functional; method in brief: as §1
Mus musculus [19] = experiment: Anticonvulsant activity in Swiss mouse model of 6 Hz psychomotor seizure mode assessed as protection against seizures at 100 mg/kg, ip dosed 1 hr before 6 Hz electrical stimulation by 6 Hz test; type: functional; method in brief: as §1
Mus musculus [20] = experiment: Anticonvulsant activity in Swiss mouse model of 6 Hz psychomotor seizure mode assessed as protection against seizures at 100 mg/kg, ip dosed 2 hrs before 6 Hz electrical stimulation by 6 Hz test; type: functional; method in brief: as §1
Rattus norvegicus [21] = species: Rattus norvegicus; experiment: Inhibition of [3H]BTX binding to sodium channel site 2 in rat cerebral cortex synaptosomes at 100 uM incubated for 60 mins by scintillation counting based radioligand displacement assay; type: subcellular
Method in brief: (§2)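 Synaptoneurosomal preparations from rat cerebral cortex were used. The read-out was inhibition of specific [3H]BTX binding to the voltage-sensitive sodium channel (site 2), expressed as % inhibition of control specific binding. Compounds were tested at 1, 10, 100 and 500 μM. Inhibition above 50% was taken as significant.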

Rattus norvegicus [22] = species: Rattus norvegicus; experiment: Inhibition of [3H]BTX binding to sodium channel site 2 in rat cerebral cortex synaptosomes at 10 uM incubated for 60 mins by scintillation counting based radioligand displacement assay; type: subcellular; method in brief: as §2
Rattus norvegicus [23] = species: Rattus norvegicus; experiment: Inhibition of [3H]BTX binding to sodium channel site 2 in rat cerebral cortex synaptosomes at 1 uM incubated for 60 mins by scintillation counting based radioligand displacement assay; type: subcellular; method in brief: as §2
Mus musculus [24] = experiment: Anticonvulsant activity in ip dosed Swiss mouse assessed as protection against seizures measured at 0.25 hrs of time to peak effect by maximal electroshock test; type: functional
Method in brief: (§3)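 Median effective doses (ED50, mg/kg) were determined i.p. in mice at the time of peak effect in the MES, sc PTZ or 6 Hz tests. Only compounds giving at least 50% protection at 100 mg/kg in that test were taken forward.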

Mus musculus [25] = experiment: Anticonvulsant activity in ip dosed Swiss mouse assessed as protection against seizures measured at 0.25 hrs of time to peak effect by subcutaneous pentylenetetrazole seizure test; type: functional; method in brief: as §3
Mus musculus [26] = experiment: Anticonvulsant activity in ip dosed Swiss mouse assessed as protection against seizures measured at 0.25 hrs of time to peak effect by 6 Hz test by 6 Hz psychomotor seizure test; type: functional; method in brief: as §3
[27] = Toxicity in ip dosed Swiss mouse assessed as induction of motor performance impairment measured within 60 seconds measured at 0.25 hrs of time to peak effect by Chimney test; type: organism-based; details: in vivo
Method in brief: (§4)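 Neurotoxicity was measured i.p. in mice by the chimney test for motor impairment. It was given as the median neurotoxic dose (TD50, mg/kg) at the time of peak effect.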

Mus musculus [28] = species: Mus musculus; experiment: Protective index, ratio of neurotoxic TD50 in Swiss mouse by Chimney test to anticonvulsant ED50 in Swiss mouse measured at 0.25 hrs of time to peak effect by maximal electroshock test
Method in brief: (§5)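 Protective index was calculated as TD50 (chimney test, mouse, i.p.) divided by ED50 from the matching MES, sc PTZ or 6 Hz test, both taken at the time of peak effect.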

Mus musculus [29] = species: Mus musculus; experiment: Protective index, ratio of neurotoxic TD50 in Swiss mouse by Chimney test to anticonvulsant ED50 in Swiss mouse measured at 0.25 hrs of time to peak effect by 6 Hz test by 6 Hz psychomotor seizure test; type: functional; method in brief: as §5
Mus musculus [30] = species: Mus musculus; experiment: Protective index, ratio of neurotoxic TD50 in Swiss mouse by Chimney test to anticonvulsant ED50 in Swiss mouse measured at 0.5 hrs of time to peak effect by maximal electroshock test; method in brief: as §5
Mus musculus [31] = experiment: Anticonvulsant activity in ip dosed Swiss mouse assessed as protection against seizures measured at 0.5 hrs of time to peak effect by maximal electroshock test; type: functional; method in brief: as §3
Mus musculus [32] = experiment: Anticonvulsant activity in ip dosed Swiss mouse assessed as protection against seizures measured at 0.5 hrs of time to peak effect by subcutaneous pentylenetetrazole seizure test; type: functional; method in brief: as §3
Mus musculus [33] = experiment: Anticonvulsant activity in ip dosed Swiss mouse assessed as protection against seizures measured at 0.5 hrs of time to peak effect by 6 Hz test by 6 Hz psychomotor seizure test; type: functional; method in brief: as §3
[34] = Toxicity in ip dosed Swiss mouse assessed as induction of motor performance impairment measured within 60 seconds measured at 0.5 hrs of time to peak effect by Chimney test; type: organism-based; details: in vivo; method in brief: as §4
Mus musculus [35] = species: Mus musculus; experiment: Protective index, ratio of neurotoxic TD50 in Swiss mouse by Chimney test to anticonvulsant ED50 in Swiss mouse measured at 0.5 hrs of time to peak effect by 6 Hz test by 6 Hz psychomotor seizure test; type: functional; method in brief: as §5
Rattus norvegicus [36] = species: Rattus norvegicus; experiment: Inhibition of [3H]BTX binding to sodium channel site 2 in rat cerebral cortex synaptosomes at 500 uM incubated for 60 mins by scintillation counting based radioligand displacement assay; type: subcellular; method in brief: as §2
Rattus norvegicus [37] = species: Rattus norvegicus; experiment: Inhibition of [125I]omega-conotoxin GVIA binding to N-type calcium channel in rat cerebral cortex synaptosomes at 100 uM incubated for 30 mins by scintillation counting based radioligand displacement assay; type: subcellular
Rattus norvegicus [38] = species: Rattus norvegicus; experiment: Inhibition of [125I]omega-conotoxin GVIA binding to N-type calcium channel in rat cerebral cortex synaptosomes at 200 uM incubated for 30 mins by scintillation counting based radioligand displacement assay; type: subcellular
Mus musculus [39] = experiment: Anticonvulsant activity in ip dosed Swiss mouse assessed as protection against seizures measured at 1 hr of time to peak effect by maximal electroshock test; type: functional
Mus musculus [40] = experiment: Anticonvulsant activity in ip dosed Swiss mouse assessed as protection against seizures measured at 1 hr of time to peak effect by subcutaneous pentylenetetrazole seizure test; type: functional
Mus musculus [41] = experiment: Anticonvulsant activity in ip dosed Swiss mouse assessed as protection against seizures measured at 1 hr of time to peak effect by 6 Hz test by 6 Hz psychomotor seizure test; type: functional
[42] = Toxicity in ip dosed Swiss mouse assessed as induction of motor performance impairment measured within 60 seconds measured at 1 hr of time to peak effect by Chimney test; type: organism-based; details: in vivo
Method in brief: (§6)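 Neurotoxicity (TD50) estimated in mice i.p. by chimney test for motor coordination impairment; protective index calculated as TD50/ED50 for each seizure model.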

[43] = Protective index, ratio of neurotoxic TD50 in Swiss mouse by Chimney test to anticonvulsant ED50 in Swiss mouse measured at 1 hr of time to peak effect by 6 Hz test by 6 Hz psychomotor seizure test; type: toxicity; details: in vivo, read-out: Ratio TD50/ED50; method in brief: as §6

SMILES: COCC(C(=O)N1CCN(c2cccc(C(F)(F)F)c2)CC1)N1C(=O)CCC1=O (racemic)
- Activity (Mus musculus [1]): 25%
- Activity (Mus musculus [2]): 50%
- Activity (Mus musculus [3]): 100%
- Activity (Mus musculus [4]): 100%
- Activity (Mus musculus [5]): 100%
- Activity (Mus musculus [6]): 75%
- Activity (Mus musculus [7]): 50%
- Activity (Mus musculus [8]): 0%
- Activity (Mus musculus [9]): 100%
- Activity (Mus musculus [10]): 100%
- Activity (Mus musculus [11]): 75%
- Activity (Mus musculus [12]): 75%
- Activity (Mus musculus [13]): 50%
- Activity (Mus musculus [14]): 50%
- Activity (Mus musculus [15]): 50%
- Activity (Mus musculus [16]): 50%
- Activity (Mus musculus [17]): 100%
- Activity (Mus musculus [18]): 100%
- Activity (Mus musculus [19]): 75%
- Activity (Mus musculus [20]): 25%
- inhibition (Rattus norvegicus [21]): 38.7%
- inhibition (Rattus norvegicus [22]): 14.6%
- inhibition (Rattus norvegicus [23]): 5.7%
- ED50 (Mus musculus [24]): 58.1 mg/kg
- ED50 (Mus musculus [25]): > 120 mg/kg
- ED50 (Mus musculus [26]): 57.6 mg/kg
- TD50 at 0.25 h [27]: 203 mg/kg
- Ratio TD50/ED50 (Mus musculus [28]): 3.49
- Ratio TD50/ED50 (Mus musculus [29]): 3.52
- Ratio TD50/ED50 (Mus musculus [30]): 2.32
- ED50 (Mus musculus [31]): 85.1 mg/kg
- ED50 (Mus musculus [32]): > 120 mg/kg
- ED50 (Mus musculus [33]): > 120 mg/kg
- TD50 at 0.5 h [34]: 197 mg/kg
- Ratio TD50/ED50 (Mus musculus [35]): 2.64
- inhibition (Rattus norvegicus [36]): 77.6%
- inhibition (Rattus norvegicus [37]): inactive
- inhibition (Rattus norvegicus [38]): 3.2%

SMILES: CC[C@@H](C(N)=O)N1CCCC1=O
- ED50 (Mus musculus [39]): > 500 mg/kg
- ED50 (Mus musculus [40]): > 500 mg/kg
- ED50 (Mus musculus [41]): 14.8 mg/kg
- TD50 at 1 h [42]: > 500 mg/kg
- selectivity ratio at 1 h [43]: > 33.8
